High-throughput results: PubChem, several laboratories
Runt-CBFb FRET: blocks binding of human RUNX1 Runt domain to CBFb. Q01196+Q13951. Cerulean-Runt/Venus-CBFb FRET ratio 530/480, 1 h. inhibition, % at 20 µM. 0.46% of 220,000 active;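 active means inhibition over about 50% at 20 µM in the single-dose screen, limit read from the data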;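 further: 0% = DMSO wells and 100% = excess unlabeled CBFb competitor control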
Target sequence (Q01196 whole entry, looked up, the tested form may be a part): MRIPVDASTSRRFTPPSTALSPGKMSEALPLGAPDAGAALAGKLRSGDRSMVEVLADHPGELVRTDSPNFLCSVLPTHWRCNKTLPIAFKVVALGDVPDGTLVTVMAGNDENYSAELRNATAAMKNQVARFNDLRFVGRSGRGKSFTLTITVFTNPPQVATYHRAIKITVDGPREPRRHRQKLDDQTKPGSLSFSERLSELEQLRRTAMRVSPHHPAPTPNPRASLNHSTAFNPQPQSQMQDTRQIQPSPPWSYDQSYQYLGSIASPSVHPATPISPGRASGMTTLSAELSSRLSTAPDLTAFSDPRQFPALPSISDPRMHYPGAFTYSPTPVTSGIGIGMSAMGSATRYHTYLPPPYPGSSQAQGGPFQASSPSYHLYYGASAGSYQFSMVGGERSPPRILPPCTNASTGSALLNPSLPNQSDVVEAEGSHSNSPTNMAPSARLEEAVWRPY
Target sequence (Q13951 whole entry, looked up, the tested form may be a part): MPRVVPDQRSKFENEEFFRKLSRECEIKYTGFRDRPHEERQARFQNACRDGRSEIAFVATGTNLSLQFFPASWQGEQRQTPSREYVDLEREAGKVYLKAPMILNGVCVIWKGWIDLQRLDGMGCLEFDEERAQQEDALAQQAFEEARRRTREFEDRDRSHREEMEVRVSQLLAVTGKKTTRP
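Schedule: protein complex preformed 1 h, compound exposure 1 h, room temperature, dark; test system: Cerulean-labeled Runt domain protein; amount: 100 nM per protein; buffer or medium: Tris 50 mM pH 7.5, KCl, K2SO4, 0.01% BSA; read-out: loss of energy transfer signal; detection: FRET fluorescence; controls: 5 µM unlabeled CBFb as full-inhibition high control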
Runt-SMMHC FRET: Runt domain-CBFb-SMMHC interaction inhibition; Cerulean-Runt/Venus-CBFb-SMMHC FRET ratio 530/480, 1 h; Q01196+Q13951; 0.74% of 220,000 active; inhibition, % at 20 µM;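 active means mean inhibition across duplicate retests at 20 µM reaching about 50%, limit read from the data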;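 further: 0% = DMSO wells and 100% = wells with excess untagged CBFb-SMMHC; inhibitors lower the FRET ratio by blocking Runt binding to CBFb-SMMHC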
Hck Nef HTS: human Hck-Nef kinase inhibition; P08631; Recombinant Hck-YEEI plus Nef, Z-Lyte FRET kinase assay; inhibition, % at 20 µM; 0.68% of 220,000 active; AID 463187;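 active means Hck-Nef kinase inhibition above about 50%, limit read from the data; inactive means inhibition below that limit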;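 further: 0% = DMSO with Hck plus Nef and 100% = Hck alone without Nef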
Tb hexokinase: T. brucei hexokinase 1 inhibition | inhibition, % at 10 µM | recombinant TbHK1, G6PDH-coupled NADH A340 | AID 1430 | 0.11% of 220,000 active;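 active means inhibition of 50% or more in the single-dose primary screen; inactive means inhibition below 50%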
p97 inhibitor: blocks human p97 ATPase activity; P55072; recombinant p97 ATPase, Kinase-Glo ATP luminescence, 3 h; inhibition, % at 8 µM; 0.42% of 220,000 active; in the data active means inhibition above about 15%;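 further: 0% = DMSO vehicle and 100% = wells lacking enzyme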
RanGTP-Imp inh: disruptors of Ran-importin-beta complex formation – biochemical, FRET, CFP-Ran, YFP-importin-beta, homogeneous, primary screen; 1.1% of 300,000 active; inhibition, % (no concentration beside the values); cell-free CFP-Ran/YFP-importin-beta FRET ratio; AID 2216;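 active means more than half of the replicate wells show a fall in the fluorescence ratio signal beyond about 16%, limit read from the data, passing the limit was not always enough; inconclusive means exactly half of the replicate wells pass the set limit; inactive means fewer than half of replicates pass the limit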;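 further: 0% = DMSO wells and 100% = Ran loaded with GDP instead of GTP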
G6PDH counter: counter-screen for TbHK1 inhibitors: Leuconostoc G6PDH inhibition. shares compounds with Tb hexokinase. purified G6PDH, NADH absorbance, 1 h. inhibition, % at 10 µM. 7% of 210 active. AID 2516;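 active means at least 50% inhibition in the glucose-6-phosphate dehydrogenase coupled counterscreen; inconclusive means no clear call, values can overlap the other calls; inactive means inhibition below 50%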
TbHK1 rescreen: T. brucei hexokinase 1 inhibition, rescreen | shares compounds with Tb hexokinase | recombinant TbHK1, G6PDH-coupled NADH A340 absorbance | inhibition, % at 10 µM | 10% of 210 active;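 active means inhibition of at least 50% in both of the two screening runs; inconclusive means at least 50% in one run, below 50% in the other; inactive means inhibition below 50% in both runs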;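 further: 0% and 100% set by the maximum and minimum signal control wells on each plate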
Numbers without * were called inactive; ? = inconclusive; . = no result shown; + = active, no number; ! = not active in a repeat. Hits are enriched below; roughly 2.1% of the tested compounds scored in any of these assays.

SMILES | Runt-CBFb FRET | Runt-SMMHC FRET | Hck Nef HTS | Tb hexokinase | p97 inhibitor | RanGTP-Imp inh | others
COCCN1C(=O)N(c2cccc(C)c2)C(=O)C1CC(=O)Nc1cc(OC)cc(OC)c1 (stereo unspecified) | . | . | . | . | . | 1
COc1ccc(C2C=C(C)Nc3ncnn32)cc1 (stereo unspecified) | . | . | . | . | . | 0
Nc1nonc1-c1nc2ccccc2n1CC(=O)N/N=C\c1ccc(-c2ccc(Cl)cc2)o1 | 1 | -2 | 7 | 52* | 4 | -4 | G6PDH counter=108*;TbHK1 rescreen=13
COc1ccc(CCNC(=O)C2CCCCC2C(=O)O)cc1OC (stereo unspecified) | 0 | -2 | 5 | 59* | 5 | . | G6PDH counter=-5;TbHK1 rescreen=3
Cc1cc(=O)n2c3ccccc3n(CC(O)CN3CCOCC3)c2c1C#N (stereo unspecified) | -1 | 1 | -7 | -26 | 5 | 130*
CCn1c(/C=C/c2c(C)[nH]c3ccccc23)nc2ccccc2c1=O | 19 | 59* | 3 | 1 | 3 | -26
Cc1cc(NCc2ccco2)nc2cc(O)ccc12 | 32 | 76* | 14 | -14 | 0 | 30*
COc1ccc(Cc2nnc(N/N=C(\C)c3ccccc3)[nH]c2=O)cc1OC | 1 | -2 | 11 | -9 | 1 | -3
O=C(O)CCCCC1CCSS1 (stereo unspecified) | 38 | 27 | 101* | 86* | 0 | -2 | G6PDH counter=-39;TbHK1 rescreen=96*
CCn1c(O)c(/C=C/C=C/C=Nc2ccccc2)sc1=S | 4 | 1 | 25 | -5 | 2 | 1
COc1cc(/C=N/NC(=O)c2sc3nc(C)cc(C)c3c2N)ccc1O | 20 | 32 | 51* | -24 | 10 | ?
CC12CCC(C(=O)NC(c3ccccc3)c3ccccc3)(OC1=O)C2(C)C (stereo unspecified) | 3 | 2 | 0 | 61* | -7 | 5 | G6PDH counter=-7;TbHK1 rescreen=4
CCCCCOC(=O)c1c(N)n(CCOC)c2nc3ccccc3nc12 | 36 | 114* | 41 | -15 | -6 | 6
CCc1[nH]nc(C(=O)N2CCCC(Nc3cccc(F)c3)C2)c1C (stereo unspecified) | . | . | . | . | . | 6
CC1(C)OC(=O)C(=CNc2ncccn2)C(=O)O1 | 0 | 4 | 4 | 52* | 4 | -1 | G6PDH counter=-27;TbHK1 rescreen=-25
CCC(CO)Nc1nc2ccc(Cl)cc2c2ccccc12 (stereo unspecified) | -1 | 1 | 23 | -20 | -6 | 0
CC(C)C(O)P(=O)(OCc1ccccc1)c1ccc(N(C)C)cc1 (stereo unspecified) | 3 | -8 | 9 | 57* | 1 | -1 | G6PDH counter=-5;TbHK1 rescreen=2
Cc1ccc(Sc2ccc([N+](=O)[O-])cc2[N+](=O)[O-])nc1 | -2 | 1 | 1 | -20 | 0 | -3
O=C(O)c1ccccc1N=Nc1c(O)[nH]c2ccc([N+](=O)[O-])cc12 | . | . | . | . | . | 2
COc1ccc(NC2=NC3(CCCCC3)N=C(N)N2)cc1 | -2 | -13 | 15 | 62* | 7 | ? | G6PDH counter=19;TbHK1 rescreen=13
Cc1ccc(C)c(NC(=O)CCCCCCCCCCC2COCCO2)c1 (stereo unspecified) | 0 | 2 | 1 | -9 | -4 | -3
Cc1cc(C(=O)NN=C2CCCCCC2)c(C)o1 | 0 | 0 | 18 | -8 | 4 | 6
CCOC(=O)c1ccc(NC(=O)Cn2c(C)nc3c(sc(=S)n3CC)c2=O)cc1 | . | . | . | . | . | -2
Nc1nc(SCC(=O)NCCC(c2ccccc2)c2ccccc2)n[nH]1 | -2 | -2 | -22 | 4 | 5 | 0
COc1ccc(-n2c(O)c(C=Nc3ccccc3)c3ccccc3c2=O)cc1OC | 22 | 71 | 17 | -17 | -3 | -4
SMILES | Runt-CBFb FRET | Runt-SMMHC FRET | Hck Nef HTS | Tb hexokinase | p97 inhibitor | RanGTP-Imp inh | others
Cc1cccn2c(=O)c3cc(C(=O)NCC4CCCO4)c(=N)n(C4CCCCC4)c3nc12 (stereo unspecified) | . | . | . | . | . | +
O=C(NNC(=O)C1CCCN(S(=O)(=O)c2ccc3ccccc3c2)C1)C1CC1 (stereo unspecified) | -1 | -1 | 23 | -1 | 7 | 0
COCC(=O)N1CCCN(c2nc3c(C)cccc3cc2C#N)CC1 | 8 | 38 | 10 | -9 | 2 | 57*
Cc1cccc(CN2CCc3c(OCC(=O)N4CCCc5ccccc54)cccc3C2=O)c1 | -4 | 2 | 0 | -11 | -2 | 22*
CC(O)c1nc2ccc(Cc3ccc4nc(C(C)O)[nH]c4c3)cc2[nH]1 (stereo unspecified) | -2 | -17 | 8 | 55* | 3 | 6 | G6PDH counter=-5;TbHK1 rescreen=-7
S=C(NNc1ccnc2cc(Cl)ccc12)Nc1ccc(Cl)cc1Cl | 20 | -21 | 26 | 61* | 4 | -3 | G6PDH counter=109*;TbHK1 rescreen=60*
COc1ccc(CNC(=O)c2c(N)n(CCCN3CCOCC3)c3nc4ccccc4nc23)cc1 | 18 | 81* | 42 | -32 | -4 | 97*
CN1CC=C2C(C#N)=C(N)C(C#N)(C#N)C(Cc3ccccc3)C2C1 (stereo unspecified) | 110* | 78* | 13 | -4 | 1 | 100*
Cc1ccc(S(=O)(=O)c2cc3c(=O)n4ccccc4nc3n(Cc3ccco3)c2=N)cc1C | 14 | -14 | 0 | 24 | 3 | 76*
COc1cccc(C(=O)Nc2cc(C(=O)NCCc3ccccc3)ccc2Cl)c1 | 3 | 7 | 3 | 4 | 2 | 6
S=C(Nc1ccccc1)Nc1nc2ccccc2n1CCOc1ccccc1 | 2 | 9 | 0 | -8 | 3 | 1
CCCc1cc(=O)oc2cc(OCC(=O)NCCCN3CCOCC3)c(Cl)cc12 | . | . | . | . | . | -2
O=C(NCc1ccccc1)C1CCCN(c2cnccn2)C1 (stereo unspecified) | . | . | . | . | . | 3
CN1CCN(CC(=O)Nc2ccccc2C(F)(F)F)CC1 | . | . | . | . | . | -1
CCCCn1c(NC(=S)Nc2ccccc2)nc2ccccc21 | 2 | 4 | 2 | 62* | -5 | 0 | G6PDH counter=-33;TbHK1 rescreen=-37
CC(C)OC(=O)CC(=O)CSc1nc2c(cc1C#N)CCCCCC2 | 50 | 78* | 2 | -13 | 4 | -2
CC(NC(=S)Nc1c(Br)cccc1OC(F)F)C(C)(C)C (stereo unspecified) | -5 | 2 | 6 | 33 | 0 | -4
NC(=O)SC/C(=N\S(=O)(=O)c1ccccc1)Nc1ccccc1 | -2 | 2 | 4 | 58* | 0 | . | G6PDH counter=0;TbHK1 rescreen=2
O=c1c2ccccc2sn1-c1ccc(S(=O)(=O)N2CCCCC2)cc1 | . | . | 0 | 3 | 3 | 6
CCOc1cc(C2C(C#N)=C(N)OC(C)=C2C(C)=O)cc(Br)c1O (stereo unspecified) | 1 | 1 | -1 | -4 | 8 | 19*
Cc1c(Oc2ccc(C(F)(F)F)cc2[N+](=O)[O-])ccc2c3c(c(=O)oc12)CCC3 | 19 | 44 | 6 | -9 | 6 | 2
CCOC(=O)c1cnn(CCOC(=O)c2cccs2)c1NC(=O)c1cccs1 | 0 | 1 | 3 | 2 | 3 | .
